The nature of series [1]: folding enthalpy; higher = less favourable; fluorescence melt of hairpins on a sequencing array, two-state fit. The note with it: sodium 0.088 M. In short, it runs like this: (§1)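 Cy3 signals were normalised both to pre-quench Cy3 and to control constructs. They came from library hairpins carrying annealed Cy3 and quencher oligos on a sequenced MiSeq flow cell, imaged in 50 mM Na-HEPES pH 8.0, 25 mM NaCl, in 2.5 °C steps up to 60 °C. Bootstrapped two-state fits gave melting temperature and folding enthalpy, and four replicates were combined by inverse variance. Fitted temperatures were then raised by 9.35 °C to match UV melts.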

A short description of series [2]: melting temperature; fluorescence melt of hairpins on a sequencing array, two-state fit, raised by 9.35 °C to match UV melts. The note with it: sodium 0.088 M. In short, it runs like this: as §1

As to GGTGCTGGAAACAACACC ((((.((....)).)))), in series [1], the folding enthalpy was -37.6 kcal/mol. In addition, in series [2], the Tm was 46 °C.
On the same counts, the results for GGTGCTGGAAACGGTACC (((.(.(....).).))) are -35.8 kcal/mol and 41.2 °C.
As for GGTGGACGAAAGTCGACC (((.(((....))).))), the folding enthalpy in series [1] was -39.9 kcal/mol. In addition, the Tm in series [2] was found to be 57.2 °C.
Regarding GGTGGAGAAATCCACC ((((((....)))))), the folding enthalpy in series [1] was -33.1 kcal/mol. The Tm in series [2] amounted to 59.8 °C.
Regarding GGTGGATCGAAAGATACC (((..(((....)))))), the folding enthalpy in series [1] is -18.4 kcal/mol. In addition, the Tm in series [2] was 35.6 °C.
In the case of GGTGGCGAAAGCCCAACC ((((((....)))..))), the folding enthalpy in series [1] is -14.8 kcal/mol. Moreover, in series [2], the Tm was 42 °C.
Turning to GGTGGCGAAAGCCCCACC ((((((....)))..))), in series [1], the folding enthalpy is -11.1 kcal/mol. In addition, the Tm in series [2] was found to be 49.8 °C.
As for GGTGGCGAAAGCCTGACC ((((((....)))..))), the folding enthalpy in series [1] is -14.2 kcal/mol. In series [2], the Tm is 41.9 °C.
GGTGGCGGAAACGTCACC ((((.((....)).)))): in series [1], the folding enthalpy is -48.2 kcal/mol. Moreover, in series [2], the Tm came out at 63.3 °C.
For the sequence GGTGGCGGAAACGTCGCC ((.(.((....)).).)), in series [1], the folding enthalpy is -39.9 kcal/mol. In addition, the Tm in series [2] was found to be 54.2 °C.
Take GGTGGGACGAAAGTCACC (((..(((....)))))): the folding enthalpy in series [1] is -14.4 kcal/mol. The Tm in series [2] worked out at 47 °C.
In the case of GGTGGGCGAAAGCCAACC (((.(((....))).))), the folding enthalpy in series [1] is -28.7 kcal/mol. The Tm in series [2] amounted to 64.1 °C.
With GGTGGGCGAAAGCCACC (((.(((....)))))), the folding enthalpy in series [1] is -21.3 kcal/mol. In series [2], the Tm was 66.1 °C.
Take GGTGGGGCGAAAGCCACC (((..(((....)))))): the folding enthalpy in series [1] was -12.3 kcal/mol. Further, the Tm in series [2] came to 54.5 °C.
With GGTGGGGGAAACCCCATC (.(((((....))))).), in series [1], the folding enthalpy is -24.2 kcal/mol. The Tm in series [2] was found to be 51.3 °C.
As to GGTGGTCGAAAGACGACC (((.(((....))).))), the folding enthalpy in series [1] is -38 kcal/mol. Also, the Tm in series [2] was 56.8 °C.
For GGTGGTGGAAACACCATC (.(((((....))))).) the same measures were -26.2 kcal/mol and 56.2 °C.
On the same counts, the results for GGTGGTGGAAACACCGTC (..((((....))))..) are -22.8 kcal/mol and 55.5 °C.
For GGTGTAACGAAAGTTACC (((..(((....)))))), the folding enthalpy in series [1] was -14.3 kcal/mol. Besides, the Tm in series [2] turned out to be 42.9 °C.
For GGTGTACGAAAGTAAACC (((.(((....))).))), in series [1], the folding enthalpy was -24.9 kcal/mol. Also, the Tm in series [2] came to 48.6 °C.
For the sequence GGTGTACGAAAGTAGACC (((.(((....))).))), the folding enthalpy in series [1] was -38.3 kcal/mol. Also, in series [2], the Tm was 52.2 °C.
For GGTGTAGCGAAAGCTACC (((..(((....)))))) the same measures were -9.3 kcal/mol and 49.1 °C.
For the sequence GGTGTAGGAAACCACACC (((((.(....).))))), in series [1], the folding enthalpy was -32.9 kcal/mol. In series [2], the Tm came to 47.4 °C.
GGTGTAGGAAACTACGCC ((.((((....)))).)): in series [1], the folding enthalpy was -43.2 kcal/mol. For the same sequence, the Tm in series [2] came out at 52.3 °C.
On the same counts, the results for GGTGTAGGAAACTATACC (((.(((....))).))) are -32 kcal/mol and 42.4 °C.
For GGTGTCGAAAGACAGACC ((((((....)))..))) the same measures were -15.1 kcal/mol and 44 °C.
GGTGTCGAAAGACGACC ((((((....))).))): in series [1], the folding enthalpy is -19.9 kcal/mol. Further, the Tm in series [2] came out at 52.6 °C.
Consider GGTGTCGAAAGACTCACC ((((((....)))..))), for which, in series [1], the folding enthalpy was -17.6 kcal/mol. Also, the Tm in series [2] amounted to 39.1 °C.
With GGTGTCGGAAACGGCACC ((((.((....)).)))), the folding enthalpy in series [1] is -46.5 kcal/mol. The Tm in series [2] came out at 64.7 °C.
Regarding GGTGTGGGAAACCACATC (.(((((....))))).), the folding enthalpy in series [1] is -21.1 kcal/mol. Further, the Tm in series [2] came out at 51.2 °C.
On the same counts, the results for GGTGTGGGAAACCACGCC ((.((((....)))).)) are -27.4 kcal/mol and 60.5 °C.
In the case of GGTGTGGGAAACCACGTC (..((((....))))..), in series [1], the folding enthalpy was -13 kcal/mol. The Tm in series [2] amounted to 39.3 °C.
For GGTGTGGGAAACCATGCC ((..(((....)))..)) the same measures were -30.7 kcal/mol and 45.5 °C.
On the same counts, the results for GGTGTGGGAAACCGCATC (.((.((....)).)).) are -23.7 kcal/mol and 41.9 °C.
On the same counts, the results for GGTGTTGCGAAAGCAACC (((..(((....)))))) are -8.2 kcal/mol and 49.5 °C.
Regarding GGTGTTGGAAACAATACC (((.(((....))).))), the folding enthalpy in series [1] is -39.7 kcal/mol. In series [2], the Tm was 47.4 °C.
In the case of GGTGTTGGAAACAGCATC (.((.((....)).)).), the folding enthalpy in series [1] is -17.7 kcal/mol. The Tm in series [2] came out at 46.5 °C.
